Calls of active or inactive are those of the source. The calls are words filed in the database; no cut-off is given here.

As usually defined, the inhibition is the relative decrease from the control value, in per cent. In general, IC50 refers to the concentration needed to halve the response being measured.

What all share (format): cell-based
For test [1], the target named is T1, Transient receptor potential cation channel subfamily M member 8 (Homo sapiens, UniProt Q7Z2W7). As to the kind of experiment: Inhibition of human TRPM8 expressed in HEK293 cells assessed as reduction in menthol-induced channel currents at 30 uM treated intracellularly via pipette after 60 secs by whole cell patch clamp electrophysiology method. Put shortly: (§1)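 HEK293 were transiently transfected with human TRPM8 (pcDNA4/TO) plus GFP using Lipofectamine 2000 and recorded 24–48 h later by whole-cell patch clamp. TRPM8 was activated by 1 mM menthol in ECS. Compound at 30 µM was placed in ECS or ICS, with 0.1 mM 2-APB as reference inhibitor. Mean peak currents reported as mean ± SEM, n = 5.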
Background: The patch-clamp technique gives a direct electrical read-out from membranes.
Target sequence in this assay (Q7Z2W7 whole entry, looked up): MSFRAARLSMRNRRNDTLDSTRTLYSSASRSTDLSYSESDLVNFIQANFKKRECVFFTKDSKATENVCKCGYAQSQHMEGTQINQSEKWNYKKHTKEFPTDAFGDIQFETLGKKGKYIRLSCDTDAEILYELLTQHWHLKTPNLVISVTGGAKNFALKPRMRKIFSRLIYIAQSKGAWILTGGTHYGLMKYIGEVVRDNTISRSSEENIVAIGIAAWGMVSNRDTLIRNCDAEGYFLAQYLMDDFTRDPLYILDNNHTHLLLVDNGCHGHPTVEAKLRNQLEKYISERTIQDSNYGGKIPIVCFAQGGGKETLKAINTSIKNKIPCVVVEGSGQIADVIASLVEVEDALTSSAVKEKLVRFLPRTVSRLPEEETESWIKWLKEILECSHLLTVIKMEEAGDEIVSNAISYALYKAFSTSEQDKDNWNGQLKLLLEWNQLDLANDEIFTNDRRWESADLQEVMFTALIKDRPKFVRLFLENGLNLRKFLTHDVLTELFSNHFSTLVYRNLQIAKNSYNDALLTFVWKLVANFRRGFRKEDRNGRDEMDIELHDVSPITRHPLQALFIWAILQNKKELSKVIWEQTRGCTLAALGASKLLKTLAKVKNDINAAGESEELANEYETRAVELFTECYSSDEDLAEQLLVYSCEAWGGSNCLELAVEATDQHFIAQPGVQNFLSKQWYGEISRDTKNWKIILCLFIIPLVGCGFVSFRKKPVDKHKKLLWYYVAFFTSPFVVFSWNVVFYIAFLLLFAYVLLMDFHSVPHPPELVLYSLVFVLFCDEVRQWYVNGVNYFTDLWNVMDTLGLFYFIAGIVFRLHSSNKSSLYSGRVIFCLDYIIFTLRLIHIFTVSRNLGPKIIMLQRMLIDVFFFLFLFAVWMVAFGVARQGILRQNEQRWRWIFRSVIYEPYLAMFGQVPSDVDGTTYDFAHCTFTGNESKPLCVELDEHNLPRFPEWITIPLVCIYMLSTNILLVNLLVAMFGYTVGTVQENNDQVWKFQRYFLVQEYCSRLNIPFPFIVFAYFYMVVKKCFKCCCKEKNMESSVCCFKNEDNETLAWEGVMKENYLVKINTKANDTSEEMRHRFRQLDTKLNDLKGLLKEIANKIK

The test system of test [2] is Transient receptor potential cation channel subfamily M member 2 (Homo sapiens), O94759 [H995A]. As to the kind of experiment: Inhibition of human TRPM2 H995A mutant expressed in HEK293 cells assessed as reduction in ADPR-induced channel currents at 30 uM treated extracellularly after 50 to 200 secs by whole cell patch clamp electrophysiology method.
The target of test [3] is T2, Transient receptor potential cation channel subfamily M member 2 (Homo sapiens, UniProt O94759). In words: Inhibition of human TRPM2 expressed in HEK293 cells assessed as reduction in ADPR-induced channel currents at 3 uM treated extracellularly after 60 secs by whole cell patch clamp electrophysiology method relative to control. Put shortly:
(§2)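 Tetracycline-inducible HEK293 stably expressing human TRPM2 (1 µg/mL tetracycline), whole-cell patch clamp at room temperature. ECS (mM): 145 NaCl, 5.6 KCl, 2 MgCl2, 1.2 CaCl2, 10 HEPES, pH 7.2. ICS contained 500 µM ADPR (pH 7.3). Compound was added to ECS. Held at 0 mV with 500 ms ramps from -100 to 100 mV every 5 s. IC50 came from concentration–response curves; mean ± SEM from at least five cells.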

Test [4] deals with T2, Transient receptor potential cation channel subfamily M member 2. In words: Inhibition of human TRPM2 expressed in HEK293 cells assessed as reduction in ADPR-induced channel currents treated extracellularly after 60 secs by whole cell patch clamp electrophysiology method. Put shortly: as §2
Test [5] addresses T1, Transient receptor potential cation channel subfamily M member 8. In words: Inhibition of human TRPM8 expressed in HEK293 cells assessed as reduction in menthol-induced channel currents at 30 uM treated extracellularly after 60 secs by whole cell patch clamp electrophysiology method relative to control. An outline of the steps:
as §1
Target sequence in this assay (Q7Z2W7 whole entry, looked up): as above

Test [6] addresses T2, Transient receptor potential cation channel subfamily M member 2. In words: Inhibition of human TRPM2 expressed in HEK293 cells assessed as reduction in ADPR-induced channel currents at 30 uM treated extracellularly after 60 secs by whole cell patch clamp electrophysiology method relative to control. Put shortly:
as §2

Test [7] shares this target. In words: Inhibition of human TRPM2 expressed in HEK293 cells assessed as reduction in H2O2-induced intracellular calcium flux at 30 uM after 30 mins by Fluo3-AM dye based fluorescence imaging assay. On the technique in general: Calcium flux is commonly read through the fluorescence of an indicator in the cells.
Test [8] concerns the target T1, Transient receptor potential cation channel subfamily M member 8. As to the kind of experiment: Inhibition of human TRPM8 expressed in HEK293 cells assessed as reduction in H2O2-induced intracellular calcium flux after 30 mins by Fluo4-AM dye based fluorescence assay.
Target sequence in this assay (Q7Z2W7 whole entry): as the sequence (Q7Z2W7 whole entry, looked up) above
The test system of test [9] is Transient receptor potential cation channel subfamily M member 2 (Homo sapiens), O94759 [D964A]. As to the kind of experiment: Inhibition of human TRPM2 D964A mutant expressed in HEK293 cells assessed as reduction in ADPR-induced channel currents at 30 uM treated extracellularly after 50 to 200 secs by whole cell patch clamp electrophysiology method relative to control.

Test [10] deals with T2, Transient receptor potential cation channel subfamily M member 2. In words: Inhibition of human TRPM2 expressed in HEK293 cells assessed as reduction in ADPR-induced channel currents at 30 to 1000 uM treated intracellularly after 60 secs by whole cell patch clamp electrophysiology method. Put shortly: (§3)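 Human TRPM2 in tetracycline-inducible HEK293, recorded by whole-cell patch clamp at room temperature. Compound at 30 µM or 1 mM was added to the pipette ICS together with 500 µM ADPR; the ICS (mM) was 147 NaCl, 1 EGTA, 1 MgCl2, 24 HEPES, pH 7.3. Ramps ran from -100 to 100 mV every 5 s from a 0 mV hold, with leak subtraction from the first three ramps.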

Test [11] has the same target. As to the kind of experiment: Inhibition of human TRPM2 expressed in HEK293 cells assessed as reduction in ADPR-induced channel currents at 30 to 1000 uM treated simultaneously after 60 secs by whole cell patch clamp electrophysiology method. Put shortly:
as §3

T2 sequence (O94759 whole entry): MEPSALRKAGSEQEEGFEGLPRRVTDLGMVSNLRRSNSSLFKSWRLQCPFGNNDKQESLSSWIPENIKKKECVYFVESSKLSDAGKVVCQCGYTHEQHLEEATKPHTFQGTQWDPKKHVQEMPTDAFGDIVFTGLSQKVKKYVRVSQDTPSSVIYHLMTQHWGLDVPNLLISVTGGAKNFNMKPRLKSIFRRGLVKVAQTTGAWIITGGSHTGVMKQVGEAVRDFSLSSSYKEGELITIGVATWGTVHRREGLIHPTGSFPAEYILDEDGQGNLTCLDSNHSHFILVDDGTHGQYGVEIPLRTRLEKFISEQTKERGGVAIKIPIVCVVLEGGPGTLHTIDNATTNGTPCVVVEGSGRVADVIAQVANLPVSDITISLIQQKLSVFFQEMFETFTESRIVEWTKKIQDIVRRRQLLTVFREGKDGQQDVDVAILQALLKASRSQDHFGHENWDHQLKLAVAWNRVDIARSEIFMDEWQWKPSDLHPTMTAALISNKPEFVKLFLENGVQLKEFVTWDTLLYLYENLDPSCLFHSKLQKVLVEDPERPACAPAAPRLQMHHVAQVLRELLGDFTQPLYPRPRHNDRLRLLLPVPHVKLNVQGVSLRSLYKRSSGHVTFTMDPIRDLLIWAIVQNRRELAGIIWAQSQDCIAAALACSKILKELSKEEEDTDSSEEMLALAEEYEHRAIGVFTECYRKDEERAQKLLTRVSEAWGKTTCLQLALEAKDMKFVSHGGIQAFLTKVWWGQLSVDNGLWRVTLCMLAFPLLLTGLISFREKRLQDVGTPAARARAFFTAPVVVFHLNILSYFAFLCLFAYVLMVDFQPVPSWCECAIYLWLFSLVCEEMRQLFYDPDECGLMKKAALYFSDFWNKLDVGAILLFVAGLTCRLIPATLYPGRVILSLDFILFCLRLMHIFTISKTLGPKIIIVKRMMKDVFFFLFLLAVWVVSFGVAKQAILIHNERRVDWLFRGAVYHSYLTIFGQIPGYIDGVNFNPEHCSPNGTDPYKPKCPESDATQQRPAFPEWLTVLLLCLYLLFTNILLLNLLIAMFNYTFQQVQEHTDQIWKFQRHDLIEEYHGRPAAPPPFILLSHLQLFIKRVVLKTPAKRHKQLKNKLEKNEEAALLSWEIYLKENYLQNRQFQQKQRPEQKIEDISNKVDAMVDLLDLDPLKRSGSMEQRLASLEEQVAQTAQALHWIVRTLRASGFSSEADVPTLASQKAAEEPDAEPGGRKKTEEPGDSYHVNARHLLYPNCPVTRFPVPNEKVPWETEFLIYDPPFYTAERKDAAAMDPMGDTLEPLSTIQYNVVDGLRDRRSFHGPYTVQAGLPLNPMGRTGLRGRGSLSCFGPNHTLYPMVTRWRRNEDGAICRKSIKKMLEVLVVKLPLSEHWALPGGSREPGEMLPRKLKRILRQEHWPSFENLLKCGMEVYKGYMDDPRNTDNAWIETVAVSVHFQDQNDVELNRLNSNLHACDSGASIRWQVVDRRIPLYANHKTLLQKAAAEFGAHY
Chain of Transient receptor potential cation channel subfamily M member 2 (Homo sapiens), O94759 [H995A] (O94759 whole entry H995A): as the sequence (O94759 whole entry) above, with H995A counted along it
Chain of Transient receptor potential cation channel subfamily M member 2 (Homo sapiens), O94759 [D964A] (O94759 whole entry D964A): as the sequence (O94759 whole entry) above, with D964A counted along it

Regarding `Cc1cc(Br)cc2c1NC(c1c[nH]nc1-c1cccc3ccccc13)NC2=O` (stereo not given), the inhibition result in test [1], in test [2] and in test [5] was “inactive” in each case. Besides, the inhibition in test [3] turned out to be 48.7%. Further, the IC50 in [4] was 3.7 µM.

`O=C1NC(c2c[nH]nc2-c2ccccc2)Nc2ccc(Cl)cc21` (stereo not given): the inhibition in test [6] stood at 27.9%.

As to `Cc1cc(Cl)cc2c1N[C@@H](c1c[nH]nc1-c1ccccc1)NC2=O`, the inhibition result in test [6] was “Active”.

For the molecule `O=C1NC(c2c[nH]nc2-c2ccccc2)Nc2c(Br)cc(Br)cc21` (stereo not given), in test [7], the inhibition entry is “Active”.

Consider `O=C1NC(c2c[nH]nc2-c2ccc(Cl)cc2)Nc2ccccc21` (stereo not given), for which the inhibition entry in test [7] was “Active”.

`Cc1cc(Cl)cc2c1NC(c1c[nH]nc1-c1ccc(-c3ccccc3)cc1)NC2=O` (stereo not given): the inhibition in test [6] came out at 17%.

With `O=c1[nH]c(-c2c[nH]nc2-c2ccccc2)nc2ccc(Cl)cc12`, the inhibition entry in test [7] was “Active”.

With `Cc1cccc2c1C(=O)NC(c1c[nH]nc1-c1ccccc1)N2` (stereo not given), in test [7], the inhibition result was “Active”.

Consider `CCCCCc1ccc(/C=C/C(=O)Nc2ccccc2C(=O)O)cc1`, for which the results for the inhibition in [6] and in test [3] were 89.1% and 75.9%, respectively. Moreover, the values for the IC50 in test [4] and in test [8] were 0.32 µM and 3.9 µM, respectively.

For the molecule `Cc1cc(Br)c2c(c1)C(=O)NC(c1c[nH]nc1-c1ccccc1)N2` (stereo not given), the inhibition entry in test [7] was “Active”.

On to `O=c1[nH]c(-c2c[nH]nc2-c2ccccc2)nc2ccccc12`, for which the inhibition in [6] is 28.7%.

As to `Cc1cc(Br)cc2c1NC(c1c[nH]nc1-c1ccc([N+](=O)[O-])cc1)NC2=O` (stereo not given), in test [3], the inhibition stood at 42.1%.

`O=c1[nH]c(-c2c[nH]nc2-c2ccccc2)nc2ncccc12`: the inhibition entry in [7] is “Active”.

For `Cc1cc(Cl)cc2c1NC(c1c[nH]nc1-c1ccccc1)NC2=O` (stereo not given), the inhibition entry in test [1] is “Active”. The inhibition in test [6] came out at 90.2%; in test [3] it was 46.4%; in test [5], 27%. For the same molecule, in [4], the IC50 amounted to 5.1 µM.

With `Cc1cc(Cl)cc2c1NC(c1c[nH]nc1-c1ccccc1Br)NC2=O` (stereo not given), in [6], the inhibition stood at 17.9%.

Take `O=C1NC(c2c[nH]nc2-c2ccccc2)Nc2c(Cl)cc(Cl)cc21` (stereo not given): the inhibition result in [7] is “Active”.

Turning to `O=C1NC(c2c[nH]nc2-c2ccc([N+](=O)[O-])cc2)Nc2c(I)cc(Cl)cc21` (stereo not given), the inhibition in [3] amounted to 34.9%.

On to `O=C1NC(c2cncn2Cc2ccc(Cl)cc2)Nc2ccccc21` (stereo not given), for which, in test [7], the inhibition result is “Active”.

Turning to `O=c1[nH]c(SCc2ccncc2)nc2ccccc12`, in [7], the inhibition result is “Active”.

Regarding `O=C1NC(c2c[nH]nc2-c2ccccc2)Nc2c(Br)cc(F)cc21` (stereo not given), the inhibition entry in test [7] is “Active”.

Take `Cc1cc(C)c2nc(-c3c[nH]nc3-c3ccccc3)[nH]c(=O)c2c1`: the inhibition result in test [7] is “Active”.

As for `Cc1cc(Cl)cc2c1NC(c1c[nH]nc1-c1ccc([N+](=O)[O-])cc1)NC2=O` (stereo not given), the inhibition worked out at 90.4% in [6] and 43.4% in test [3].

With `O=C1NC(c2c[nH]nc2-c2ccccc2)Nc2cc(Br)ccc21` (stereo not given), the inhibition result in [7] is “Active”.

On to `O=C1NC(c2cc(-c3ccccc3)c[nH]2)Nc2ccccc21` (stereo not given), for which the inhibition entry in [7] was “Active”.

For `O=C1NC(c2c[nH]nc2-c2ccccc2)Nc2ccccc21` (stereo not given), the inhibition in test [9] is 40 to 50%; in test [6], 55 to 68.1%; in [2] it was 4%. The inhibition result in [10] and in [11] was “inactive” in each case. In test [7], the inhibition result is “Active”.

Turning to `O=C1NC(c2c[nH]nc2-c2ccccc2)Nc2c(Br)cccc21` (stereo not given), the inhibition entry in test [7] was “Active”.

Turning to `Cc1cc(Cl)cc2c1N[C@H](c1c[nH]nc1-c1ccccc1)NC2=O`, the inhibition result in test [6] was “Active”.

As to `O=C1NC(c2c[nH]nc2-c2ccccc2)Nc2c1cccc2[N+](=O)[O-]` (stereo not given), the inhibition result in test [7] was “Active”.

`O=C1NC(c2c[nH]nc2-c2ccccc2)Nc2c(I)cc(I)cc21` (stereo not given): the inhibition entry in [7] is “Active”.

Turning to `Cc1cccc2c1NC(c1c[nH]nc1-c1ccccc1)NC2=O` (stereo not given), the inhibition in [6] was found to be 39.2%.

In the case of `Cc1cc(Cl)cc2c1NC(c1cn[nH]c1)NC2=O` (stereo not given), the inhibition in test [6] was determined as 16.9%.

In the case of `O=C1NC(c2c[nH]nc2-c2cccc3ccccc23)Nc2c(I)cc(Cl)cc21` (stereo not given), the inhibition in [3] was 19.9%.

`Cc1cc(Br)cc2c1NC(c1c[nH]nc1-c1ccccc1)NC2=O` (stereo not given): in [1], the inhibition entry is “Active”. In addition, the results for the inhibition in [6], in test [3] and in test [5] were 92.8%, 50.1% and 19%, respectively. Further, the IC50 in [4] turned out to be 4.6 µM.

For the molecule `Cc1cc(Cl)cc2c1NC(c1c[nH]nc1-c1cccc3ccccc13)NC2=O` (stereo not given), the inhibition result in [1] and in test [5] was “inactive” in each case. For the same molecule, the inhibition in [6] came out at 90.2%; in test [3] it was 50.9%. In addition, in [4], the IC50 came out at 4 µM.

In the case of `Cc1cc(C)c2c(c1)C(=O)NC(c1c[nH]nc1-c1ccccc1)N2` (stereo not given), the inhibition in test [6] was determined as 60.5%.

Consider `O=C1NC(c2c[nH]nc2-c2ccccc2)Nc2c(F)cc(F)cc21` (stereo not given), for which, in test [6], the inhibition was determined as 37.2%.

Regarding `O=C1NC(c2c[nH]nc2-c2ccccc2)Nc2cccc(Cl)c21` (stereo not given), the inhibition result in test [7] was “Active”.

For the molecule `Nc1ncnc2c1ncn2[C@@H]1O[C@H](COP(=O)(O)O)[C@@H](O)[C@H]1O`, in test [9], the inhibition entry is “Active”. Besides, in test [2], the inhibition result is “inactive”. Also, the inhibition result in test [4] is “Dose-dependent effect”.

For the molecule `Cc1cc(Cl)cc2c(=O)[nH]c(-c3c[nH]nc3-c3ccccc3)nc12`, the inhibition result in test [7] is “Active”.

In the case of `Cc1cc(I)cc2c1NC(c1c[nH]nc1-c1ccccc1)NC2=O` (stereo not given), in test [7], the inhibition result is “Active”.

`Cc1cc(F)cc2c1NC(c1c[nH]nc1-c1ccccc1)NC2=O` (stereo not given): in [6], the inhibition was 42.7%.

Turning to `COc1cc(Br)cc2c1NC(c1c[nH]nc1-c1ccccc1)NC2=O` (stereo not given), in test [6], the inhibition was 50.4%.

For `Cc1cc(Cl)cc2c1NC(c1c[nH]nc1-c1ccc(Cl)cc1)NC2=O` (stereo not given), in [6], the inhibition stood at 10.3%.

For `Cc1cc(Cl)cc2c1NC(c1c[nH]nc1-c1ccc(Br)cc1)NC2=O` (stereo not given), the inhibition in test [6] stood at 51%.

As for `O=C1NC(c2c[nH]nc2-c2ccccc2)Nc2c(I)cc(Cl)cc21` (stereo not given), the figures for the inhibition in test [6] and in test [3] were 89.4% and 39.6%, respectively.

Take `O=C1NC(c2c[nH]nc2-c2ccccc2)Nc2ccc(F)cc21` (stereo not given): in test [6], the inhibition came to 34.8%.

`Cc1cccc2c(=O)[nH]c(-c3c[nH]nc3-c3ccccc3)nc12`: the inhibition in test [6] was 21.2%.

The record behind these values is ChEMBL document CHEMBL4152243, “Design, synthesis and biological activities of 2,3-dihydroquinazolin-4(1H)-one derivatives as TRPM2 inhibitors” (Eur J Med Chem, 2018).
